Assay results from ChEMBL document CHEMBL1128288, “7-Azetidinylquinolones as antibacterial agents. 3. Synthesis, properties and structure-activity relationships of the stereoisomers containing a 7-(3-amino-2-methyl-1-azetidinyl) moiety” (J Med Chem, 1995).
Converted amounts (≈) assume the structure as drawn.

Experiments:
Bacillus subtilis = assay: In vitro antibacterial activity measured as minimum inhibitory concentration was evaluated on Bacillus subtilis ATCC 6633(Bs).; assay type: functional
How it was run: (§1)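 Serial 2-fold agar dilution in Mueller Hinton medium, run side by side with reference quinolones. Inoculum 10^5 cfu/mL; compound range 0.007–16 µg/mL.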

Bacillus cereus = assay: In vitro antibacterial activity measured as minimum inhibitory concentration was evaluated on Bacillus cereus ATCC 11778 (Bc).; assay type: functional; how it was run: as §1
Staphylococcus aureus [1] = assay: In vivo efficacy as ED50 against Staphylococcus aureus HS-93 by oral administration in mice.; assay type: functional
How it was run: (§2)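 Mice, 4 groups of 10, infected intraperitoneally with slightly more than the LD100 of the organism. A single oral dose was given immediately after infection, with four doses (one per group) chosen from in vitro activity. Survival was scored after one week. ED50 (total dose, mg/kg, protecting 50%) was interpolated among group survival rates.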

Proteus vulgaris = assay: In vitro antibacterial activity measured as minimum inhibitory concentration was evaluated on proteus vulgaris ATCC 8427 (Pv).; assay type: functional; how it was run: as §1
[2] = test system: Staphylococcus epidermidis; assay: In vitro antibacterial activity measured as minimum inhibitory concentration was evaluated on Staphylococcus epidermidis ATCC 155-1 (Se).; assay type: functional; how it was run: as §1
Klebsiella pneumoniae = assay: In vitro antibacterial activity measured as minimum inhibitory concentration was evaluated on klebsiella pneumoniae ATCC 10031 (Kp).; assay type: functional
How it was run: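 Serial 2-fold agar dilution in Mueller Hinton medium, run side by side with reference quinolones.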

Enterococcus faecalis = assay: In vitro antibacterial activity measured as minimum inhibitory concentration was evaluated on Streptococcus faecalis ATCC 10541 (Sf).; assay type: functional; how it was run: as §1
[3] = mouse, in vivo, po, 50 mg/kg
Pseudomonas aeruginosa [4] = assay: In vivo efficacy as ED50 against Pseudomonas aeruginosa HS-116 by oral administration in mice.; assay type: functional; how it was run: as §2
Escherichia coli [5] = assay: In vivo efficacy as ED50 against Escherichia coli HM-42 by oral administration in mice.; assay type: functional; how it was run: as §2
Staphylococcus aureus [6] = assay: In vitro antibacterial activity measured as minimum inhibitory concentration was evaluated on Staphylococcus aureus ATCC 25178 (Sa).; assay type: functional; how it was run: as §1
Escherichia coli [7] = assay: In vitro antibacterial activity measured as minimum inhibitory concentration, was evaluated on Escherichia coli ATCC 23559(Ec).; assay type: functional; how it was run: as §1
Morganella morganii = assay: In vitro antibacterial activity measured as minimum inhibitory concentration was evaluated on morganella morganii ATCC 8019 (Mm).; assay type: functional; how it was run: as §1
Enterobacter cloacae = assay: In vitro antibacterial activity measured as minimum inhibitory concentration, was evaluated on Enterobacter cloacae ATCC 23355 (Ecl).; assay type: functional
Pseudomonas aeruginosa [8] = assay: In vitro antibacterial activity measured as minimum inhibitory concentration was evaluated on Pseudomonas aeruginosa ATCC 10145 (Pa).; assay type: functional; how it was run: as §1
[9] = Bacillus subtilis, ATCC 6633, read-out: MIC
[10] = Bacillus cereus, ATCC 11778, read-out: MIC
[11] = Staphylococcus aureus, po, read-out: ED50
[12] = Proteus vulgaris, ATCC 8427, read-out: MIC
[13] = Staphylococcus epidermidis, ATCC 155-1, read-out: MIC
[14] = Klebsiella pneumoniae, ATCC 10031, read-out: MIC
[15] = Enterococcus faecalis, ATCC 10541, read-out: MIC
[16] = Pseudomonas aeruginosa, po, read-out: ED50
[17] = Escherichia coli, po, read-out: ED50
[18] = Staphylococcus aureus, ATCC 25178, read-out: MIC
[19] = Escherichia coli, ATCC 23559, read-out: MIC
[20] = Morganella morganii, ATCC 8019, read-out: MIC
[21] = Enterobacter cloacae, ATCC 23355, read-out: MIC
[22] = Pseudomonas aeruginosa, ATCC 10145, read-out: MIC

C[C@H]1[C@H](N)CN1c1c(F)cc2c(=O)c(C(=O)O)cn(C3CC3)c2c1Cl (single isomer, unassigned)
MIC (Bacillus subtilis; [9]): 0.015 µg/mL (≈ 0.041 µM)
MIC (Bacillus cereus; [10]): 0.015 µg/mL (≈ 0.041 µM)
ED50 (Staphylococcus aureus [1]; [11]): 3.6 mg/kg
MIC (Proteus vulgaris; [12]): 0.015 µg/mL (≈ 0.041 µM)
MIC [2, 13]: 0.015 µg/mL (≈ 0.041 µM)
MIC (Klebsiella pneumoniae; [14]): 0.015 µg/mL (≈ 0.041 µM)
MIC (Enterococcus faecalis; [15]): 0.015 µg/mL (≈ 0.041 µM)
AUC [3]: 5200 ng·h/mL
ED50 (Pseudomonas aeruginosa [4]; [16]): 36 mg/kg
ED50 (Escherichia coli [5]; [17]): 2.1 mg/kg
MIC (Staphylococcus aureus [6]; [18]): 0.015 µg/mL (≈ 0.041 µM)
MIC (Escherichia coli [7]; [19]): 0.015 µg/mL (≈ 0.041 µM)
MIC (Morganella morganii; [20]): 0.015 µg/mL (≈ 0.041 µM)
MIC (Enterobacter cloacae; [21]): 0.015 µg/mL (≈ 0.041 µM)

C[C@H]1[C@H](N)CN1c1nc2c(cc1F)c(=O)c(C(=O)O)cn2-c1ccc(F)cc1F (single isomer, unassigned)
MIC (Pseudomonas aeruginosa [8]; [22]): 0.5 µg/mL (≈ 1.24 µM)
MIC (Bacillus subtilis; [9]): 0.015 µg/mL (≈ 0.0371 µM)
MIC (Bacillus cereus; [10]): 0.06 µg/mL (≈ 0.148 µM)
ED50 (Staphylococcus aureus [1]; [11]): 6.6 mg/kg
MIC (Proteus vulgaris; [12]): 0.5 µg/mL (≈ 1.24 µM)
MIC [2, 13]: 0.12 µg/mL (≈ 0.297 µM)
MIC (Klebsiella pneumoniae; [14]): 0.015 µg/mL (≈ 0.0371 µM)
MIC (Enterococcus faecalis; [15]): 0.5 µg/mL (≈ 1.24 µM)
AUC [3]: 38200 ng·h/mL
ED50 (Pseudomonas aeruginosa [4]; [16]): 156 mg/kg
ED50 (Escherichia coli [5]; [17]): 4.2 mg/kg
MIC (Staphylococcus aureus [6]; [18]): 0.06 µg/mL (≈ 0.148 µM)
MIC (Escherichia coli [7]; [19]): 0.06 µg/mL (≈ 0.148 µM)
MIC (Enterobacter cloacae; [21]): 0.06 µg/mL (≈ 0.148 µM)

C[C@H]1[C@H](N)CN1c1c(F)cc2c(=O)c(C(=O)O)cn(C3CC3)c2c1F (single isomer, unassigned)
MIC (Bacillus subtilis; [9]): 0.015 µg/mL (≈ 0.0429 µM)
ED50 (Staphylococcus aureus [1]; [11]): 3.5 mg/kg
MIC [2, 13]: 0.015 µg/mL (≈ 0.0429 µM)
MIC (Klebsiella pneumoniae; [14]): 0.015 µg/mL (≈ 0.0429 µM)
AUC [3]: 21800 ng·h/mL
ED50 (Pseudomonas aeruginosa [4]; [16]): 18 mg/kg
ED50 (Escherichia coli [5]; [17]): 1 mg/kg
MIC (Staphylococcus aureus [6]; [18]): 0.015 µg/mL (≈ 0.0429 µM)
MIC (Escherichia coli [7]; [19]): 0.015 µg/mL (≈ 0.0429 µM)
MIC (Morganella morganii; [20]): 0.015 µg/mL (≈ 0.0429 µM)
MIC (Enterobacter cloacae; [21]): 0.015 µg/mL (≈ 0.0429 µM)

C[C@H]1[C@H](N)CN1c1cc2c(cc1F)c(=O)c(C(=O)O)cn2C1CC1 (single isomer, unassigned)
MIC (Pseudomonas aeruginosa [8]; [22]): 0.12 µg/mL (≈ 0.362 µM)
MIC (Bacillus subtilis; [9]): 0.015 µg/mL (≈ 0.0453 µM)
MIC (Bacillus cereus; [10]): 0.015 µg/mL (≈ 0.0453 µM)
ED50 (Staphylococcus aureus [1]; [11]): 17 mg/kg
MIC [2, 13]: 0.06 µg/mL (≈ 0.181 µM)
MIC (Klebsiella pneumoniae; [14]): 0.015 µg/mL (≈ 0.0453 µM)
MIC (Enterococcus faecalis; [15]): 0.12 µg/mL (≈ 0.362 µM)
AUC [3]: 4000 ng·h/mL
ED50 (Pseudomonas aeruginosa [4]; [16]): 100 mg/kg
ED50 (Escherichia coli [5]; [17]): 2.9 mg/kg
MIC (Staphylococcus aureus [6]; [18]): 0.06 µg/mL (≈ 0.181 µM)
MIC (Escherichia coli [7]; [19]): 0.015 µg/mL (≈ 0.0453 µM)
MIC (Morganella morganii; [20]): 0.015 µg/mL (≈ 0.0453 µM)
MIC (Enterobacter cloacae; [21]): 0.015 µg/mL (≈ 0.0453 µM)

C[C@@H]1[C@@H](N)CN1c1c(F)cc2c(=O)c(C(=O)O)cn(C3CC3)c2c1F (stereo in doubt; 22)
MIC (Pseudomonas aeruginosa [8]): 0.25 µg/mL (≈ 0.716 µM)
MIC (Bacillus subtilis): 0.03 µg/mL (≈ 0.0859 µM)
MIC (Bacillus cereus): 0.06 µg/mL (≈ 0.172 µM)
ED50 (Staphylococcus aureus [1]): 9 mg/kg
MIC (Proteus vulgaris): 0.06 µg/mL (≈ 0.172 µM)
MIC [2]: 0.06 µg/mL (≈ 0.172 µM)
MIC (Klebsiella pneumoniae): 0.03 µg/mL (≈ 0.0859 µM)
MIC (Enterococcus faecalis): 0.25 µg/mL (≈ 0.716 µM)
ED50 (Pseudomonas aeruginosa [4]): 22 mg/kg
ED50 (Escherichia coli [5]): 2 mg/kg
MIC (Staphylococcus aureus [6]): 0.06 µg/mL (≈ 0.172 µM)
MIC (Escherichia coli [7]): 0.015 µg/mL (≈ 0.0429 µM)
MIC (Morganella morganii): 0.03 µg/mL (≈ 0.0859 µM)
MIC (Enterobacter cloacae): 0.03 µg/mL (≈ 0.0859 µM)

C[C@@H]1[C@H](N)CN1c1c(F)cc2c(=O)c(C(=O)O)cn(C3CC3)c2c1F (stereo in doubt; 23)
MIC (Pseudomonas aeruginosa [8]; [22]): 1 µg/mL (≈ 2.86 µM)
MIC (Bacillus subtilis; [9]): 0.06 µg/mL (≈ 0.172 µM)
MIC (Bacillus cereus; [10]): 0.12 µg/mL (≈ 0.344 µM)
ED50 (Staphylococcus aureus [1]): 18.6 mg/kg
MIC (Proteus vulgaris): 0.25 µg/mL (≈ 0.716 µM)
MIC [2, 13]: 0.12 µg/mL (≈ 0.344 µM)
MIC (Klebsiella pneumoniae): 0.12 µg/mL (≈ 0.344 µM)
MIC (Enterococcus faecalis; [15]): 1 µg/mL (≈ 2.86 µM)
ED50 (Pseudomonas aeruginosa [4]; [16]): 123 mg/kg
ED50 (Escherichia coli [5]; [17]): 6.2 mg/kg
MIC (Staphylococcus aureus [6]; [18]): 0.12 µg/mL (≈ 0.344 µM)
MIC (Escherichia coli [7]; [19]): 0.06 µg/mL (≈ 0.172 µM)
MIC (Morganella morganii; [20]): 0.12 µg/mL (≈ 0.344 µM)
MIC (Enterobacter cloacae; [21]): 0.06 µg/mL (≈ 0.172 µM)

C[C@@H]1[C@H](N)CN1c1c(F)cc2c(=O)c(C(=O)O)cn(C3CC3)c2c1F (stereo in doubt; 23c)
MIC (Pseudomonas aeruginosa [8]): 0.5 µg/mL (≈ 1.43 µM)
MIC (Bacillus subtilis): 0.03 µg/mL (≈ 0.0859 µM)
MIC (Bacillus cereus): 0.06 µg/mL (≈ 0.172 µM)
ED50 (Staphylococcus aureus [1]): 5.4 mg/kg
MIC (Proteus vulgaris): 0.12 µg/mL (≈ 0.344 µM)
MIC [2]: 0.12 µg/mL (≈ 0.344 µM)
MIC (Klebsiella pneumoniae): 0.03 µg/mL (≈ 0.0859 µM)
MIC (Enterococcus faecalis): 0.5 µg/mL (≈ 1.43 µM)
ED50 (Pseudomonas aeruginosa [4]): 117 mg/kg
ED50 (Escherichia coli [5]): 6.1 mg/kg
MIC (Staphylococcus aureus [6]): 0.06 µg/mL (≈ 0.172 µM)
MIC (Escherichia coli [7]): 0.03 µg/mL (≈ 0.0859 µM)
MIC (Morganella morganii): 0.06 µg/mL (≈ 0.172 µM)
MIC (Enterobacter cloacae): 0.03 µg/mL (≈ 0.0859 µM)

O=C(O)c1cn(C2CC2)c2cc(N3CCNCC3)c(F)cc2c1=O [CIPROFLOXACIN]
AUC [3]: 2300 ng·h/mL
ED50 (Pseudomonas aeruginosa [4]; [16]): 70 mg/kg
ED50 (Escherichia coli [5]; [17]): 3 mg/kg

C[C@H]1COc2c(N3CCN(C)CC3)c(F)cc3c(=O)c(C(=O)O)cn1c23.C[C@H]1COc2c(N3CCN(C)CC3)c(F)cc3c(=O)c(C(=O)O)cn1c23.O [LEVOFLOXACIN]
MIC (Pseudomonas aeruginosa [8]; [22]): 0.5 µg/mL
MIC (Bacillus subtilis; [9]): 0.03 µg/mL
MIC (Bacillus cereus; [10]): 0.25 µg/mL
ED50 (Staphylococcus aureus [1]; [11]): 14 mg/kg
MIC (Proteus vulgaris; [12]): 0.5 µg/mL
MIC [2, 13]: 0.12 µg/mL
MIC (Klebsiella pneumoniae; [14]): 0.03 µg/mL
MIC (Enterococcus faecalis; [15]): 0.25 µg/mL
AUC [3]: 10200 ng·h/mL
ED50 (Pseudomonas aeruginosa [4]; [16]): 109 mg/kg
ED50 (Escherichia coli [5]; [17]): 5 mg/kg
MIC (Staphylococcus aureus [6]; [18]): 0.25 µg/mL
MIC (Morganella morganii; [20]): 0.03 µg/mL
MIC (Enterobacter cloacae; [21]): 0.03 µg/mL
